Assay results gathered from unrelated publications.
Compare with care: the assays were run in different laboratories.
Target: Cyclin-dependent kinase 15 (CDK15, Homo sapiens, UniProt Q96Q40)

| SMILES | assay | conditions | remaining binding |
| --- | --- | --- | --- |
| O=C(NCCCN1CCOCC1)c1ccc(Nc2ncc(Cl)c(-c3ccc(Cl)s3)n2)cc1 | binding, competition with immobilised ligand | 1 µM | 89% |
| Nc1ncc2c(n1)-c1c([nH]c3ccc(C#CC4CC4)cc13)CCCC2 | binding, competition with immobilised ligand | 1 µM | 96% |
| COc1ncc2cc3ccccc3nc2c1C#N | cell-free assay, competition with immobilised ligand | 5 µM | 99% |
| CN(C)CC#Cc1ccc(OCCCc2sc(N3CCc4cccc(C(=O)Nc5nc6ccccc6s5)c4C3)nc2C(=O)O)c(F)c1 | cell-free assay, competition with immobilised ligand | 1 µM | 100% |
| CCN1CCN(Cc2ccc(C(=O)Nc3ccc(C)c(Oc4ccc5c(c4)CC(=O)N5)c3)cc2C(F)(F)F)CC1 | binding, competition with immobilised ligand | 1 µM | 100% |
| CCS(=O)(=O)c1cc2cc(C[C@@](O)(CC(C)(C)c3ccc(F)cc3C(N)=O)C(F)(F)F)[nH]c2cn1 | cell-free assay, competition with immobilised ligand | 1 µM | 59% |
| CN(C)c1nccc(-c2cnc3ncccn23)n1 | binding | 1 µM | 83% |
| CCc1ccccc1C(=O)Nc1n[nH]c2c(C)c(F)c(C3C(C#N)=C(C)N(C)C(C)=C3C#N)cc12 | cell-free assay, competition with immobilised ligand | 1 µM | 95% |
| O=C(Nc1c[nH]nc1C(=O)NC1CCNCC1)c1cc(F)cc(F)c1 | binding, competition with immobilised ligand | 1 µM | 79% |
| Cc1nc(N2CC[C@@H](O)C2)ncc1-c1cc(C(F)(F)F)cc2[nH]ncc12 | binding, competition with immobilised ligand | 1 µM | 81% |
| Cc1cnn2ncc(-c3ccnc(N(C)C)n3)c2c1 | binding | 1 µM | 100% |
| C[C@@H]1CN(c2cc(-c3nn(C)c4ccc(OC5(C)CC5)cc34)ncn2)C[C@H](C)O1 | cell-free assay, competition with immobilised ligand | 1 µM | 84% |
| N[C@@H]1CCN(c2nccc(-c3cnn4ncccc34)n2)C1 | binding | 1 µM | 100% |
| O=C(NCCCC1CCCCC1)c1ccc(CNC(=O)c2cnn(-c3ccccc3)c2C(F)(F)F)cc1 | cell-free assay, competition with immobilised ligand | 0.1 µM | 77% |
| CNC(=O)[C@@H]1CC[C@@H](n2c(-c3ccc4cnccc4c3)nc3ccc(C(=O)NCc4cccc(C(N)=O)c4)cc32)C1 | binding, competition with immobilised ligand | 1 µM | 100% |
| COc1ccnn2ncc(-c3ccnc(N(C)C)n3)c12 | binding | 1 µM | 41% |
| CCOC(=O)c1cc2cc(-c3cc(C(=O)NCc4ccc(C(=O)O)cc4)nn3C)ccc2[nH]1 | cell-free assay, competition with immobilised ligand | 0.1 µM | 93% |
| COc1cnc(Nc2cccc(S(N)(=O)=O)c2)nc1N1CCN(c2ccccc2)CC1 | binding, competition with immobilised ligand | 1 µM | 93% |
| CN(C)c1ncc(F)c(-c2cnn3ncccc23)n1 | binding | 1 µM | 100% |
| O=C(NCCCN1CCOCC1)c1ccc(Nc2nccc(-c3cc4ccccc4s3)n2)cc1 | binding, competition with immobilised ligand | 1 µM | 87% |
| c1cnn2ncc(-c3ccnc(N4CCC45COC5)n3)c2c1 | binding | 1 µM | 85% |
| Cc1cnc(Nc2ccc(C(=O)N3CCC(N4CCCC4)CC3)cc2)nc1-c1cc2ccccc2s1 | binding, competition with immobilised ligand | 1 µM | 99% |
